Data reported in ChEMBL document CHEMBL2176962, “Repositioning HIV-1 integrase inhibitors for cancer therapeutics: 1,6-naphthyridine-7-carboxamide as a promising scaffold with drug-like properties” (J Med Chem, 2012).
Calls of active or inactive are those of the source. No cut-off for these calls is given here.

Key:
[1] = molecular target: Proto-oncogene tyrosine-protein kinase Src (Homo sapiens) (UniProt P12931); experiment: Inhibition of SRC at 10 uM incubated for 60 mins using poly(Glu,Tyr)4:1 substrate and 10 uM ATP by ELISA
Procedure, shortened: (§1)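 ELISA with Poly(Glu,Tyr)4:1 (20 μg/mL) precoated as substrate and 10 μM ATP, in 50 mM HEPES pH 7.4, 20 mM MgCl2, 0.1 mM MnCl2, 0.2 mM Na3VO4, 1 mM DTT. Compound was tested at 10 μM, in duplicate. Kinase reaction ran 60 min at 37 °C. Phosphotyrosine was detected with PY99 and HRP anti-mouse IgG, developed with o-phenylenediamine/H2O2, stopped with H2SO4 and read at 492 nm. Inhibition = [1 − A492 treated/A492 control] × 100%. References: lapatinib (ErbB2) and PP2 (Src), each at 10 μM.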

LNCaP = experiment: Cytotoxicity against human LNCAP cells incubated for 72 hrs by MTT assay; format: functional, cell-based
Procedure, shortened: (§2)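 Cells were kept in DMEM (MDA-MB-435, MCF7, LNCaP) or RPMI (HT29, HCT116) with 10% heat-inactivated FBS and 2 mM L-glutamine, subconfluent and in exponential growth. They were seeded, allowed to adhere overnight, then exposed continuously to compound (10 mM DMSO stock) for 72 h. MTT was added to 0.3 mg/mL final for 3–4 h at 37 °C, formazan was dissolved in DMSO, and absorbance was read at 570 nm. Runs were in triplicate; IC50 came from log concentration versus percent cell kill.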

HT-29 = experiment: Cytotoxicity against human HT-29 cells incubated for 72 hrs by MTT assay; format: functional, cell-based; details: HT-29, 72 h; procedure, shortened: as §2
MCF7 = experiment: Cytotoxicity against human MCF7 cells incubated for 72 hrs by MTT assay; format: functional, cell-based; details: MCF7, 72 h; procedure, shortened: as §2
SK-BR-3 = experiment: Cytotoxicity against human SKBR3 cells incubated for 72 hrs by MTT assay; format: functional, cell-based; details: SK-BR-3, 72 h
HCT-116 [2] = experiment: Cytotoxicity against p53 expressing human HCT116 cells incubated for 72 hrs by MTT assay; format: functional, cell-based; details: HCT-116, 72 h; procedure, shortened: as §2
HCT-116 [3] = experiment: Cytotoxicity against p53 deficient human HCT116 cells incubated for 72 hrs by MTT assay; format: functional, cell-based; details: HCT-116, 72 h; procedure, shortened: as §2
MDA-MB-435 [4] = experiment: Cytotoxicity against human MDA-MB-435 cells incubated for 72 hrs by MTT assay; format: functional, cell-based; details: MDA-MB-435, 72 h; procedure, shortened: as §2
[5] = molecular target: Vascular endothelial growth factor receptor 2 (Homo sapiens) (UniProt P35968); details: at 10 µM
[6] = Therapeutic index, ratio of CC50 for human C8166 cells to EC50 for HIV1 3B; format: cell-based; details: read-out: Ratio CC50/EC50
Procedure, shortened: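 Therapeutic index was calculated as the C8166 MTT CC50 divided by the HIV-1 IIIB syncytium-reduction EC50.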

[7] = Toxicity against human C8166 cells incubated for 72 hrs by MTT assay; format: cell-based
Procedure, shortened: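 C8166 cells were seeded with serial compound dilutions in triplicate and incubated at 37 °C, 5% CO2 for 72 h. MTT (5 mg/mL in PBS) was added for 4 h, and formazan was dissolved in 50% DMF-20% SDS. Absorbance was read at 595/630 nm. CC50 was taken from the dose-response curve.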

[8] = test system: Human immunodeficiency virus 1; experiment: Antiviral activity against HIV1 3B infected in human C8166 cells assessed as reduction in virus-induced cytopathogenicity measured after 3 days by syncytium reduction assay; format: functional, organism-based; details: Human immunodeficiency virus 1, 3B, C8166, 72 h
Procedure, shortened: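 C8166 cells (4 × 10⁵ mL⁻¹), grown in RPMI-1640 with 10% heat-inactivated FCS and kept in log phase, infected with HIV-1 IIIB at MOI 0.06 in the presence of serial compound dilutions. AZT served as positive control. After 3 days, syncytia were counted by inverted microscope. EC50 was derived from percent inhibition of syncytium number relative to infected control.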

[9] = molecular target: T1, Human immunodeficiency virus type 1 integrase (Human immunodeficiency virus 1, UniProt Q7ZJM1); experiment: Inhibition of HIV1 integrase strand transfer activity using [32P]-labeled linear oligonucleotide substrate
[10] = molecular target: T1, Human immunodeficiency virus type 1 integrase; experiment: Inhibition of HIV1 integrase 3'-processing activity using [32P]-labeled linear oligonucleotide substrate
[11] = molecular target: Receptor tyrosine-protein kinase erbB-2 (Homo sapiens) (UniProt P04626); experiment: Inhibition of ErbB2 at 10 uM incubated for 60 mins using poly(Glu,Tyr)4:1 substrate and 10 uM ATP by ELISA; procedure, shortened: as §1
MDA-MB-435 [12] = experiment: Inhibition of colony formation in human MDA-MB-435 cells at 10 uM treated continuously for 7 days by crystal violet staining based colony formation assay; format: functional, cell-based
Procedure, shortened: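 MDA-MB-435 cells (500 per well) were adhered overnight and treated with compound at 10 μM, or across a dose range. The methods describe a 24 h treatment, then PBS washing and 7–10 days regrowth; the figure legend describes continuous 7-day treatment. Colonies were fixed and stained with 2% crystal violet containing 1% glutaraldehyde, then imaged.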

T1 sequence (Q7ZJM1 whole entry): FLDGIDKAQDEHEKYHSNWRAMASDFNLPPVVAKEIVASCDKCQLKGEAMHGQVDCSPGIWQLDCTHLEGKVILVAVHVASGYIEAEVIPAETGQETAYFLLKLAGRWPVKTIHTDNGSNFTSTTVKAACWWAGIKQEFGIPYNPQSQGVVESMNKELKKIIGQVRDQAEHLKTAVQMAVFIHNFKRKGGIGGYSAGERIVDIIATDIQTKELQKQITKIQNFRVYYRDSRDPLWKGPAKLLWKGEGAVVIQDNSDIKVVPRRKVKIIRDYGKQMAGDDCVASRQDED
Chain of Receptor tyrosine-protein kinase erbB-2 (Homo sapiens) (P04626 whole entry): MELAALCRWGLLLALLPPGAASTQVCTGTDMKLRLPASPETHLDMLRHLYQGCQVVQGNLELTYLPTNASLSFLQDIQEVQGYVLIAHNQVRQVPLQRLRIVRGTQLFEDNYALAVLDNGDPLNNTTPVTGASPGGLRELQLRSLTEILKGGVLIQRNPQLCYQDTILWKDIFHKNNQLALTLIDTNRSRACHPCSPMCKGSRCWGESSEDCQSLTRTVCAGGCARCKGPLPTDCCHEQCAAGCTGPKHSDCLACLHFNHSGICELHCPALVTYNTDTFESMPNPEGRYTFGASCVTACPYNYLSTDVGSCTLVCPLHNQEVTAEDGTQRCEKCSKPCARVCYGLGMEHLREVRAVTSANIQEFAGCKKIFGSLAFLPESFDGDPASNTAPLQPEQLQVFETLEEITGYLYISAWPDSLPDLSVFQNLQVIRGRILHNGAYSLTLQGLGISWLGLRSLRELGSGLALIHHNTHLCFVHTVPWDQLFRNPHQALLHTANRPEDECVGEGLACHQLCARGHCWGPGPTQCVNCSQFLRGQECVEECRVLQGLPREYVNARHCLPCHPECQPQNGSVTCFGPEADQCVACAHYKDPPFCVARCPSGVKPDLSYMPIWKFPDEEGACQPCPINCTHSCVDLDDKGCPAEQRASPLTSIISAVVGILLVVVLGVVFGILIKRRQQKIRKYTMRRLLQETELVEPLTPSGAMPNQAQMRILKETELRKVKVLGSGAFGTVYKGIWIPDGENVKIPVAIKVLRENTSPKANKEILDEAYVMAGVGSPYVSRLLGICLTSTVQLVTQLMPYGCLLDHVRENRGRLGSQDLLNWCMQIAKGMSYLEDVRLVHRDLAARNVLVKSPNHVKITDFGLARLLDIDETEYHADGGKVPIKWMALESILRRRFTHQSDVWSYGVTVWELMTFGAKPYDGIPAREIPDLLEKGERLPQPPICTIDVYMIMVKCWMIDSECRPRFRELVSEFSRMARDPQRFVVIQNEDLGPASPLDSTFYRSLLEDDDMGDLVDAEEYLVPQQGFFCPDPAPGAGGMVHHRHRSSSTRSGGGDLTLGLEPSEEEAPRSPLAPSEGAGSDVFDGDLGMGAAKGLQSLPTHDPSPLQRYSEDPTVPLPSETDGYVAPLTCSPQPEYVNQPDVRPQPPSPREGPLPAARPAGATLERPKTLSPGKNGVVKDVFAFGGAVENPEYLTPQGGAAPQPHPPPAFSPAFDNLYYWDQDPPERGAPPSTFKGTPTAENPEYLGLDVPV
Chain of Vascular endothelial growth factor receptor 2 (Homo sapiens) (P35968 whole entry): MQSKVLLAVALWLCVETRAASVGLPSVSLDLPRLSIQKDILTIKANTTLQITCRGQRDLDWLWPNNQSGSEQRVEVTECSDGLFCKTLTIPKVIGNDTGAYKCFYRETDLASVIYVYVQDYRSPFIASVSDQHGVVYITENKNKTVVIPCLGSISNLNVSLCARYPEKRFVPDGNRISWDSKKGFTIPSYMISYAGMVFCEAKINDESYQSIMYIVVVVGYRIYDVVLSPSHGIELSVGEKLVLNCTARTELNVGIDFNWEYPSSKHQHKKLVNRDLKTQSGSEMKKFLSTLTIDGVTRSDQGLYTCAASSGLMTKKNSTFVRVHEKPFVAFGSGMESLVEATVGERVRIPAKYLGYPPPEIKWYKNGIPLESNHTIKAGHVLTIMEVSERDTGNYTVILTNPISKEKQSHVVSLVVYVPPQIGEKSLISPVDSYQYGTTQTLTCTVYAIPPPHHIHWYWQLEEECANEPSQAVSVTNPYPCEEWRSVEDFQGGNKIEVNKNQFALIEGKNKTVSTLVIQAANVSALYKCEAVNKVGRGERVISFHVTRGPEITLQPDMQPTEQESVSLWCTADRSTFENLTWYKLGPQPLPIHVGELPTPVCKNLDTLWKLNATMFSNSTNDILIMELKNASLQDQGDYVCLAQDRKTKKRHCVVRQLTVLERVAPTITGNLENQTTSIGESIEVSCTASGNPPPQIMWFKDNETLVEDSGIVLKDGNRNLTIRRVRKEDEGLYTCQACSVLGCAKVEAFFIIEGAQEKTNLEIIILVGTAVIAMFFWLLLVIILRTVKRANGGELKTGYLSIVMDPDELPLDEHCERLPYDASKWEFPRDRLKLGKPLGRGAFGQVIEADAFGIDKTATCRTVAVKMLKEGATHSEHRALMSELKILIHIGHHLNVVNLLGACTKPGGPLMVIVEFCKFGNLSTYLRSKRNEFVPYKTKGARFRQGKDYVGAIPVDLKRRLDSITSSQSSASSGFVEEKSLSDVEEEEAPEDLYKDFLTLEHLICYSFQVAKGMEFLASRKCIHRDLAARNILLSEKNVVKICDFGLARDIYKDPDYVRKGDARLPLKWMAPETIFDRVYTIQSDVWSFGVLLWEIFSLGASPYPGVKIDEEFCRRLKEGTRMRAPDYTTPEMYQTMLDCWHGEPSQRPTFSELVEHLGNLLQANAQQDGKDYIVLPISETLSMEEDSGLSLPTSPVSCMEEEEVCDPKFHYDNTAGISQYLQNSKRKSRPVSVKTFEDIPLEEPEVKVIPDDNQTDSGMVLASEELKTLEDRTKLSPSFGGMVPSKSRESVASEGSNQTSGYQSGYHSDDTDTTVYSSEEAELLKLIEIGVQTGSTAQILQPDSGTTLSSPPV
Chain of Proto-oncogene tyrosine-protein kinase Src (Homo sapiens) (P12931 2-536 limits assumed): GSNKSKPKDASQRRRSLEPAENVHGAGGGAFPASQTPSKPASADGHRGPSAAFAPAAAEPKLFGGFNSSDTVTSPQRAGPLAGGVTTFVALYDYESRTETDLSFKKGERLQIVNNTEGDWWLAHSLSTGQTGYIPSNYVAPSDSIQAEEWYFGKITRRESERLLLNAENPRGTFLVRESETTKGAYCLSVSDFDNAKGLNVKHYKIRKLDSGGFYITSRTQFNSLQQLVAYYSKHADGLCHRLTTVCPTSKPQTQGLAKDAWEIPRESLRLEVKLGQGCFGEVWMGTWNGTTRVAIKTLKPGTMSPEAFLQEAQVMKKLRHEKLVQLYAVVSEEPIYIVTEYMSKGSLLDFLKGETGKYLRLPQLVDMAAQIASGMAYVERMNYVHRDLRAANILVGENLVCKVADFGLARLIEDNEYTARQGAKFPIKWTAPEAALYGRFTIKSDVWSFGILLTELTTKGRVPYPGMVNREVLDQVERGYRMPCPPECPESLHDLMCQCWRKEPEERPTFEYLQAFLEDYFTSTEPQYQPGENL

Row | Compound | inhibition [1] [%] | IC50 (LNCaP) [µM] | IC50 (HT-29) [µM] | IC50 (MCF7) [µM] | IC50 (SK-BR-3) [µM] | IC50 (HCT-116 [2]) [µM] | IC50 (HCT-116 [3]) [µM] | IC50 (MDA-MB-435 [4]) [µM] | inhibition [5] [%] | selectivity ratio [6] | CC50 at 72 h [7] [µM] | EC50 [8] [µM] | IC50 [9] [µM] | IC50 [10] [µM] | inhibition [11] [%] | inhibition (MDA-MB-435 [12])
1 | O=C(NCc1ccc(F)cc1)c1nc(Br)c2cccnc2c1N1CCNCC1 | 29 | 4.5 | 10 | 7 | 6 | > 10 | > 10 | 8 | 4 | – | – | – | – | – | – | –
2 | O=C(NCc1ccc(F)cc1)c1nc(NCCO)c2cccnc2c1O | – | – | – | – | – | – | – | > 20 | – | 3140 | 91 | 0.029 | 0.3 | 9.5 | – | –
3 | CS(=O)(=O)NCCCCCCN(c1nc(C(=O)NCc2ccc(F)cc2)c(O)c2ncccc12)S(C)(=O)=O | – | – | – | 7 | – | 3 | 4 | 20 | – | 18500 | 37 | 0.002 | 0.7 | 11 | – | –
4 | NCCCNc1c(C(=O)NCc2ccc(F)cc2)ncc2cccnc12 | 15 | > 10 | > 10 | > 10 | > 10 | > 10 | > 10 | 16 | 10 | – | – | – | – | – | – | –
5 | O=C(NCc1ccc(F)cc1)c1nc(NCCc2c[nH]c3ccccc23)c2cccnc2c1O | – | – | – | 12 | – | – | – | 13 | – | 114 | 42 | 0.368 | 1 | 14 | – | –
6 | CN(C)CCCNc1c(C(=O)NCc2ccc(F)cc2)nc(Br)c2cccnc12 | 17 | 8 | 6 | 7 | 1 | > 10 | > 10 | 7 | 0 | – | – | – | – | – | – | –
7 | C[C@@H](CO)Nc1nc(C(=O)NCc2ccc(F)cc2)c(O)c2ncccc12 | – | – | – | – | – | – | – | > 20 | – | 4650 | 107 | 0.023 | 0.3 | 7.8 | – | –
8 | O=CNCCCCCCNc1nc(C(=O)NCc2ccc(F)cc2)c(O)c2ncccc12 | 23 | – | – | 19 | – | 4 | 6 | 16 | – | 7370 | 199 | 0.027 | 0.2 | 6 | 11 | –
9 | CS(=O)(=O)NCCCN(c1nc(C(=O)NCc2ccc(F)cc2)c(O)c2ncccc12)S(C)(=O)=O | – | – | – | > 20 | – | 15 | 7 | > 20 | – | 21300 | 64 | 0.003 | 0.7 | 34 | – | –
10 | Cc1ccc(S(=O)(=O)Oc2c(C(=O)NCc3ccc(F)cc3)nc(Br)c3cccnc23)cc1 | – | – | – | – | – | > 20 | > 20 | > 20 | – | 6.2 | 31 | 5.01 | 31 | > 111 | – | –
11 | CS(=O)(=O)Oc1c(C(=O)NCc2ccc(F)cc2)nc(Br)c2cccnc12 | – | – | – | – | – | > 20 | > 20 | > 20 | – | 4 | 48 | 11.8 | 13 | > 111 | – | –
12 | NCCCCCCNc1c(C(=O)NCc2ccc(F)cc2)nc(Br)c2cccnc12 | 18 | 8 | 5 | 2 | 3 | 7 | > 10 | 6 | 0 | – | – | – | – | – | – | Active
13 | Nc1ccc(Nc2c(C(=O)NCc3ccc(F)cc3)nc(Br)c3cccnc23)cc1 | 7 | 7 | > 10 | 4 | 4 | 10 | 7 | 7 | 8 | – | – | – | – | – | 1 | –
14 | O=C(NCc1ccc(F)cc1)c1nc(Br)c2cccnc2c1O | – | – | – | – | – | > 20 | > 20 | 15 | – | 7.2 | 80 | 11.1 | 0.5 | 14 | – | –
15 | O=C(NCc1ccc(F)cc1)c1nc(N2CCCCS2(=O)=O)c2cccnc2c1O | 13 | – | – | 2 | – | 2 | 2 | 6 | – | 26400 | 132 | 0.005 | 0.3 | 11 | 8 | –
16 | O=C(NCc1ccc(F)cc1)c1nc(Br)c2cccnc2c1NC1CCNCC1 | 9 | 6 | 4 | 3 | 1 | 9.2 | 6 | 7 | 0 | – | – | – | – | – | 1 | Active
17 | O=C(NCc1ccc(F)cc1)c1nc(Br)c2cccnc2c1NCCO | – | – | – | – | – | > 20 | > 20 | > 20 | – | 4.8 | 232 | 48.9 | 69 | > 100 | – | –
18 | C[C@H](CO)Nc1nc(C(=O)NCc2ccc(F)cc2)c(O)c2ncccc12 | – | – | – | – | – | – | – | > 20 | – | 1330 | 69 | 0.052 | 0.2 | 6.9 | – | –
